Results from article PMC8273888 (Journal of Medicinal Chemistry, 2021).
Where two headings read alike, the source gives them in different places.

What was measured:
IMP-1 [1] = target: T1, IMP-1 (Serratia marcescens, UniProt P52699); conditions: cited from earlier work
NDM-1 [2] = target: T2, NDM-1 (Klebsiella pneumoniae, UniProt C7C422); conditions: read-out: IC50 NDM-1; cited from earlier work
VIM-1 = conditions: cited from earlier work
E. coli (NDM-1) = assay: Synergy assay: MIC of meropenem in combination with test compound; assay type: cell-based
E. cloacae (IMP-1) = assay: as above; assay type: cell-based
IMP-28 = IMP-28 (Klebsiella oxytoca, UniProt G4WB26); assay: Enzyme inhibition assay with nitrocefin as chromogenic substrate; assay type: biochemical; conditions: for decrease of activity against IMP-28 relative to 8: from IC50 data of Table 2
IMP-1 [3] = target: T1, IMP-1; assay: as above; assay type: biochemical; conditions: for decrease of activity against IMP-1 relative to 8: from IC50 data of Table 2
K. pneumoniae (IMP-28) = assay: Synergy assay: MIC of meropenem in combination with test compound; assay type: cell-based
NDM-1 [4] = target: T2, NDM-1; assay: Enzyme inhibition assay with nitrocefin as chromogenic substrate; assay type: biochemical
How it was run: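 Recombinant NDM-1 (6 nM) in 50 mM HEPES pH 7.2 with 1 μM ZnSO₄ and 0.01% Triton X-100 was preincubated with a range of test compound concentrations for 15–60 min at 25 °C. Nitrocefin (10 μM, ∼2 × K_M) was then added and A492 was read at once over 30 cycles. For time 0, enzyme was added last. IC50 came from initial velocities, in three independent replicates.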

E. coli (VIM-2) = assay: Synergy assay: MIC of meropenem in combination with test compound; assay type: cell-based
VIM-2 = VIM-2 (Escherichia coli, UniProt Q5U7L7); conditions: cited from earlier work
IMP family = conditions: cited from earlier work
[5] = test compound 0 μg/mL (meropenem alone, baseline)
[6] = mean ± SD, nitrocefin substrate

T1 sequence (P52699 19-246, looked up, species assumed): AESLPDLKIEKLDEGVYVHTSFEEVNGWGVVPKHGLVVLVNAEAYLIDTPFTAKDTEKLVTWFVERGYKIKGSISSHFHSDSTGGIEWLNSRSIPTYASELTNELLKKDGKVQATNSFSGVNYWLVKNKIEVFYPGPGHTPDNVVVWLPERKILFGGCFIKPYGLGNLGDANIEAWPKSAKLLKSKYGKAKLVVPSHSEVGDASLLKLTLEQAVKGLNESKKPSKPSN
T2 sequence (C7C422 29-270, looked up, species assumed): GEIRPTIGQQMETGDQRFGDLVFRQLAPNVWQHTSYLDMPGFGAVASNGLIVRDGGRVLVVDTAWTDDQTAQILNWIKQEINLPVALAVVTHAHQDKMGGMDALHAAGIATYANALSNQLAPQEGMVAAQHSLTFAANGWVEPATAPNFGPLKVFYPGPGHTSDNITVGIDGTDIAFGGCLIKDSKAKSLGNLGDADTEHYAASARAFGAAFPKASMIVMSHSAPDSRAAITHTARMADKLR
IMP-28, sequence (G4WB26 20-246): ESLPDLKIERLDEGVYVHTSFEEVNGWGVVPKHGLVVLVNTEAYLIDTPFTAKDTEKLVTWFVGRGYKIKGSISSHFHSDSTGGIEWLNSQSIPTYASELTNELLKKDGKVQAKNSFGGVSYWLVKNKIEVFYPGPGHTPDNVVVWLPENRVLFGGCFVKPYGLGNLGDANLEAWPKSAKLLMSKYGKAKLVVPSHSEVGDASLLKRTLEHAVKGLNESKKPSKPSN

## O=C(O)c1ncsc1NS(=O)(=O)c1cccnc1 [ANT431]
IMP-1 [1]
  inhibitory activity against IMP-1: remain resistant
NDM-1 [2]
  IC50: 2.67 µM
VIM-1
  inhibitory activity against VIM-1: remain resistant

## O=C(Cc1ccccc1)N[C@@H]1C(=O)N2C(C(=O)O)=C(CSCC(=O)c3ccccc3)CS[C@H]12 [Compound 6]
E. coli (NDM-1); [5]
  meropenem MIC: 32 µg/mL
E. cloacae (IMP-1); test compound 128 μg/mL
  Fold reduction of MIC (meropenem): 4 (4) fold
  meropenem MIC: 4 (4) μg/mL

## O=C(Cc1ccccc1)N[C@H](C(=O)O)[C@@H]1N=C(C(=O)O)C(CSC(C(=O)O)c2ccccc2)CS1 (stereo partly drawn) [Compound 8H]
IMP-28; [6]
  IC50 IMP-28: sub-micromolar
IMP-1 [3]; [6]
  IC50 IMP-1: sub-micromolar

## O=C(Cc1ccccc1)N[C@@H]1C(=O)N2C(C(=O)O)=C(CSC(C(=O)O)c3ccccc3)CS[C@H]12 (stereo partly drawn) [Compound 8]
K. pneumoniae (IMP-28); test compound 32 μg/mL
  Fold reduction of MIC (meropenem): ≥ 64 fold
K. pneumoniae (IMP-28); test compound 64 μg/mL
  Fold reduction of MIC (meropenem): ≥ 64 fold
K. pneumoniae (IMP-28); test compound 128 μg/mL
  Fold reduction of MIC (meropenem): ≥ 64 fold

## O=C(Cc1ccccc1)N[C@@H]1C(=O)N2C(C(=O)O)=C(CS[C@H](Cc3ccccc3)C(=O)O)CS[C@H]12 [Compound 9]
IMP-28; more potent than 10
  potency relative to diastereomer 10 against IMP-28: ~30 fold
IMP-1 [3]; more potent than 10
  potency relative to diastereomer 10 against IMP-1: ca. 10 fold
K. pneumoniae (IMP-28); test compound 32 μg/mL
  Fold reduction of MIC (meropenem): ≥ 64 fold
K. pneumoniae (IMP-28); test compound 64 μg/mL
  Fold reduction of MIC (meropenem): ≥ 64 fold
K. pneumoniae (IMP-28); test compound 128 μg/mL
  Fold reduction of MIC (meropenem): ≥ 64 fold

## O=C(Cc1ccccc1)N[C@@H]1C(=O)N2C(C(=O)O)=C(CS[C@@H](Cc3ccccc3)C(=O)O)CS[C@H]12 [Compound 10]
E. cloacae (IMP-1); test compound 128 μg/mL
  Fold reduction of MIC (meropenem): 4 (4) fold
  meropenem MIC: 4 (4) μg/mL

## O=C(Cc1ccccc1)N[C@@H]1C(=O)N2C(C(=O)O)=C(CSCc3ccccc3)CS[C@H]12 [Compound 11]
E. coli (NDM-1); [5]
  meropenem MIC: 32 µg/mL
E. cloacae (IMP-1); [5]
  meropenem MIC: 32 µg/mL
NDM-1 [4]
  IC50: > 100 µM
IMP-28
  decrease of activity against IMP-28 relative to 8: ca. 100 fold
IMP-1 [3]
  decrease of activity against IMP-1 relative to 8: ca. 100 fold
E. coli (VIM-2); test compound 32 μg/mL
  Fold reduction of MIC (meropenem): 2 (2) fold
  meropenem MIC: 2 (2) μg/mL
E. coli (VIM-2); test compound 64 μg/mL
  Fold reduction of MIC (meropenem): 2 (2) fold
  meropenem MIC: 2 (2) μg/mL

## O=C(Cc1ccccc1)N[C@@H]1C(=O)N2C(C(=O)O)=C(CSCCc3ccccc3)CS[C@H]12 [Compound 12]
E. coli (NDM-1); [5]
  meropenem MIC: 64 µg/mL
NDM-1 [4]
  IC50: > 100 µM

## O=C(O)CSCC1=C(C(=O)O)N2C(=O)[C@@H](NC(=O)Cc3ccccc3)[C@H]2SC1 [Compound 13]
E. coli (NDM-1); [5]
  meropenem MIC: 32 µg/mL
E. cloacae (IMP-1); test compound 128 μg/mL
  Fold reduction of MIC (meropenem): 4 (4) fold
  meropenem MIC: 4 (4) μg/mL
IMP-28
  decrease of activity against IMP-28 relative to 8: ca. 100 fold
IMP-1 [3]
  IC50: > 100 µM
  decrease of activity against IMP-1 relative to 8: ca. 100 fold
E. coli (VIM-2); test compound 32 μg/mL
  Fold reduction of MIC (meropenem): 2 (2) fold
  meropenem MIC: 2 (2) μg/mL
E. coli (VIM-2); test compound 64 μg/mL
  Fold reduction of MIC (meropenem): 2 (2) fold
  meropenem MIC: 2 (2) μg/mL

## CC1=C(C(=O)O)N2C(=O)[C@@H](NC(=O)Cc3ccccc3)[C@H]2SC1 [Compound 15]
E. coli (NDM-1); [5]
  meropenem MIC: 32 µg/mL
NDM-1 [4]
  IC50: > 100 µM
IMP-28
  decrease of activity against IMP-28 relative to 8: ca. 100 fold
IMP-1 [3]
  IC50: > 100 µM
  decrease of activity against IMP-1 relative to 8: ca. 100 fold
E. coli (VIM-2); test compound 32 μg/mL
  Fold reduction of MIC (meropenem): 2 (2) fold
  meropenem MIC: 2 (2) μg/mL
E. coli (VIM-2); test compound 64 μg/mL
  Fold reduction of MIC (meropenem): 2 (2) fold
  meropenem MIC: 2 (2) μg/mL

## O=C(O)c1cccc(C(=O)O)n1 [DPA, Dipicolinic acid, reference compound]
E. coli (NDM-1); test compound 128 μg/mL
  meropenem MIC: ≤ 0.5 µg/mL
E. coli (VIM-2); [5]
  meropenem MIC: 4 µg/mL
E. coli (VIM-2); test compound 32 μg/mL
  meropenem MIC: ≤ 0.063 µg/mL
E. coli (VIM-2); test compound 64 μg/mL
  meropenem MIC: ≤ 0.063 µg/mL
E. coli (VIM-2); test compound 128 μg/mL
  meropenem MIC: ≤ 0.063 µg/mL
K. pneumoniae (IMP-28); test compound 64 μg/mL
  meropenem MIC: ≤ 0.031 µg/mL
K. pneumoniae (IMP-28); test compound 128 μg/mL
  meropenem MIC: ≤ 0.031 µg/mL

## NCCN[C@H]1CC[C@H](CC(=O)N[C@H]2Cc3cccc(C(=O)O)c3OB2O)CC1 [taniborbactam]
VIM-2
  IC50 VIM-2: sub-micromolar
IMP family
  inhibition of the IMP family: weak inhibition
